Measurements of several laboratories.
Compare with care: the assays were run in different laboratories.
Cell line: HT-29
Observed: cell growth or viability

Structure (SMILES) | method | concentration | time | measurement | value
N.N.[Cl][Pt][Cl] | SRB |  | 48 h | IC50 | 20000 nM
O=C(N/N=C1\C(=O)N(Cc2ccccc2)c2ccc(F)cc21)c1cc2ccccc2[nH]1 |  | 30 µM |  | inhibition | 94.3%
COc1ccc2[nH]cc(CCNc3nccc(Nc4cccc5c4ccn5C)n3)c2c1 | fluorescence |  | 72 h | IC50 | 3.9 nM
COc1c2c(cc3c1OCO3)[C@]13C=C[C@H](OC)C[C@@H]1[N@](C2)C[C@H]3OC(=O)c1ccoc1 | WST-1 |  |  | IC50 | > 10000 nM
COc1ccc2c(c1)/C(=N/NC(=O)c1cc3ccccc3[nH]1)C(=O)N2Cc1ccccc1 |  |  |  | IC50 | 2280 nM
c1ccc2c(c1)[I+]c1ccccc1-2 | trypan blue |  | 48 h | IC50 | ~100 nM
O=C(N/N=C1\C(=O)N(Cc2ccccc2)c2ccc(Br)cc21)c1cc2ccccc2[nH]1 |  |  |  | IC50 | 2260 nM
COc1cc2c(c3c1C(=O)C[C@@H](c1ccccc1)O3)[C@H]1[C@@H](O2)OC(C)(C)[C@@H]1OC(C)=O | SRB |  | 72 h | IC50 | > 10000 nM
CCCCCCCC(=O)SCC/C=C/[C@@H]1CC(=O)NCc2nc(cs2)C2=N[C@@](C)(CS2)C(=O)N[C@@H](C(C)C)C(=O)O1 | resazurin |  | 48 h | IC50 | 16.2 nM
COc1c2c(cc3c1OCO3)[C@]13C=C[C@H](OC)C[C@@H]1[N@](C2)C[C@H]3OC(=O)c1ccc2ccccc2c1 | WST-1 |  |  | IC50 | > 10000 nM
COc1cc2c(O[C@@H]3O[C@H](CO)[C@@H](O)[C@H](O)[C@H]3O)c3c(c(-c4ccc5c(c4)OCO5)c2cc1OC)C(=O)OC3 |  |  |  | IC50 | 12000 nM
